# Screening results: PubChem BioAssay, Broad Institute
# FN deposit inh – fibronectin deposition inhibition | AH1F fibroblasts, Alexa488-fibronectin deposition fluorescence, overnight | inhibition, % at 12.6 µM | hit rate 0.086% among 350,000;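 active = mean inhibition across replicates of 30% or more, regardless of how many single replicates reach that level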
#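 Measured by – fluorescence 485/525 nm · System – AH1F fibroblast monolayer, labelled fibronectin deposition · Amount – 10000 cells per well · Buffer or medium – serum-reduced DMEM (2% serum) · Doses – single dose, pinned · Also added – fluorescent fibronectin at 24 nM final · Schedule – 1 h cell attachment, overnight exposure to compound and label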
# Env fusion inh – inhibitors of HIV Env-mediated cell fusion. HeLa-JRFL Env/CEM21 cell fusion, luciferase. inhibition, % at 12.3 µM. hit rate 1.1% among 360,000. AID 651610;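 active = mean replicate inhibition score of at least 50 and every replicate individually at or above 50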
# CFTR F508del cor – CFTR F508del correction in bronchial cells | CFBE cells, YFP halide quenching; stimulated with forskolin plus potentiator P3; % fluorescence drop versus neutral controls | activity (quench increase), % at 7.58 µM | hit rate 0.36% among 350,000 | AID 720511;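 active = mean added fluorescence quench of at least 8% versus neutral control, with both replicates also reaching 8%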;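 also: cells transiently co-express mutant CFTR-F508del with the halide-sensitive YFP; corrector assay measuring rescue of mutant channel to the surface after 24 h compound exposure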
# PAX8 inh HTS – PAX8 transcriptional activity inhibition; AID 652154; RMG-I TPO-luciferase reporter, SteadyGlo, 24 h; inhibition, % at 12.6 µM; hit rate 1.2% among 360,000;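 active = mean replicate inhibition at least 60% with every replicate also reaching 60%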;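 also: luciferase light reporting Pax8 driven TPO promoter activity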
# PGC1a acetyl inh – modulators of PGC1a acetylation | inhibition, % at 15.6 µM | U2OS PGC1a acetylation, AlphaScreen anti-acetyl-lysine; with virally co-expressed GCN5 acetyltransferase | AID 651687 | hit rate 0.17% among 350,000;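 active = every replicate shows inhibition of at least 40%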
# EWS-Fli inh – EWS/Fli transcriptional activity inhibition; A673 NR0B1-luciferase reporter, viability-normalised; inhibition, % at 12.6 µM; hit rate 0.67% among 350,000;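 active = mean inhibition of at least 50% after viability correction, with every replicate also passing that limit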;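 also: firefly luciferase signal divided by Alamar Blue viability fluorescence both relative to DMSO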
# Hits are given with their value; i = inactive; ? = inconclusive; nt = no result given; [ ] = remark or other dose. A selection: hits, their analogues and other compounds. The true share with any hit is near 2.3%.
SMILES,FN deposit inh,Env fusion inh,CFTR F508del cor,PAX8 inh HTS,PGC1a acetyl inh,EWS-Fli inh
CCCCCCCCN1C(=O)[C@H](CC(=O)NCc2ccc(OC)c(OC)c2)C[C@@]2(C(=O)OC)CCCCC=C12,i,118,i,i,nt,i
COc1ccc(C(=O)N[C@H](C(=O)Nc2nc3ccccc3[nH]2)C(C)C)cc1,i,i,i,i,i,?
COc1ccc(NC(=O)c2ccc(NC(=O)c3cccs3)cc2)cc1,i,i,i,i,i,i
C[C@@H]1CN([C@@H](C)CO)C(=O)c2cccc(NS(C)(=O)=O)c2O[C@@H]1CN(C)Cc1ccc(Oc2ccccc2)cc1,nt,nt,i,i,i,i
CCOCCCNc1ncnc2c1[nH]c1ccccc12,nt,nt,nt,nt,i,nt
C[C@@H]1CN([C@@H](C)CO)C(=O)c2cc(-c3cccc(C#N)c3)cnc2O[C@@H]1CN(C)C(=O)C1CCC1,nt,i,i,i,i,i
CCC(=O)N1C[C@H]2[C@@H](c3ccccc31)[C@@H](CO)N2C(=O)Nc1ccccc1,nt,nt,i,i,i,i
COc1cccc(NC(=O)CN(c2ccccc2OC)S(=O)(=O)c2cccs2)c1,i,64.5,i,i,i,i
CCCn1c(SCC(=O)Nc2nc3ccccc3s2)nc2c1c(=O)n(C)c(=O)n2C,i,63.6,nt,nt,i,nt
CO[C@H]1CN(C)C(=O)c2ccc(NC(=O)c3ccccc3)cc2OC[C@@H](C)N(C(=O)C2CC2)C[C@@H]1C,i,i,i,i,i,i
O=S1(=O)c2ccc(Br)cc2N2CCC[C@@H]2CN1Cc1ccc(Cl)cc1,i,i,i,i,nt,i
CC(=O)O[C@H]1[C@@H](O)[C@H](O)[C@H](Oc2c(O)c(C)c3c4c2[C@@H](C)CC[C@@H]4[C@@H](C)C[C@H]3C=C(C)C)O[C@H]1C,i,i,i,64.3,i,i
C[C@@H]1CC=CC[C@H](c2ccccc2)NC(=O)[C@@H](Cc2ccccc2)N(C)C(=O)c2ccccc2O1 (mixture of isomers),i,nt,nt,nt,nt,nt
COc1cccc(CN2CCC(CO)(CC3CCCCO3)CC2)c1 (stereo not drawn),i,i,i,i,100,i
Cc1ccnc(NC(=O)c2cc3ccccc3o2)c1,i,i,i,i,nt,74.7
O=C(CCN1C(=O)/C(=C/c2ccccc2)SC1=S)NCCCN1CCOCC1,i,i,i,i,56,i
COC(=O)c1cn(NC(=O)c2cc([N+](=O)[O-])ccc2F)c(=O)c2ccccc12,i,57,8.7,i,nt,i
C[C@H](CO)N1C[C@H](C)[C@@H](CN(C)C(=O)C2CCOCC2)Oc2ncc(C#CC(C)(C)O)cc2C1=O,nt,i,i,nt,i,i
C[C@@H]1CN([C@H](C)CO)C(=O)c2cc(NC(=O)Nc3ccc(C(F)(F)F)cc3)ccc2O[C@@H](C)CCCCO[C@H]1CN(C)S(=O)(=O)c1ccccc1,i,i,i,96.4,i,i
C[C@@H]1CN([C@H](C)CO)C(=O)c2cc(NC(=O)CCN3CCOCC3)ccc2O[C@H]1CN(C)S(C)(=O)=O,nt,i,i,i,i,i
Nc1cc(=O)[nH]c(SCCSc2ccccc2F)n1,i,i,i,i,nt,i
C[C@]12CCC3C(CC[C@H]4CC(O)CC[C@]34C)C1CC/C2=N/NC(=O)c1ccncc1 (stereo partly drawn),i,i,i,i,nt,52.6
C[C@@H]1CCCCO[C@H](CN(C)C(=O)Cc2ccccc2)[C@@H](C)CN([C@@H](C)CO)C(=O)c2cc(NC(=O)NC3CCCCC3)ccc2O1,nt,i,i,i,i,i
CC(=O)Nc1ccc2c(c1)CC(=O)N(C)C[C@@H](C)[C@@H](CN(C)C(=O)OC(C)(C)C)O2,i,nt,nt,nt,nt,nt
C[C@@H]1CCCCO[C@H](CN(C)C(=O)Nc2ccc(F)cc2)[C@H](C)CN([C@@H](C)CO)C(=O)c2cc(NS(=O)(=O)c3ccccc3)ccc2O1,nt,i,i,i,i,i
C[C@H](CO)N1C[C@H](C)[C@H](CN(C)Cc2ccc(Cl)c(Cl)c2)OCCCC[C@H](C)Oc2ccc(NS(=O)(=O)c3ccc(F)cc3)cc2C1=O,i,88.5[16.7 µM],i,97.4,i,i
COc1ccccc1NC(=O)N[C@@H]1CC[C@H](CC(=O)N[C@@H](C)c2ccccc2)O[C@@H]1CO,i,i,i,i,i,i
COc1ccc(C(=O)Nc2nc3ccccc3[nH]2)cc1,i,i,i,?,i,76
Cn1cc(C(=O)NCC(=O)Nc2ccccc2Br)cn1,i,nt,i,i,i,i
O=C(OC(C(=O)Nc1ccc(Cl)cc1C(F)(F)F)c1ccccc1)c1c(Cl)cccc1Cl (stereo not drawn),i,73,nt,i,nt,i
